From ChEMBL document CHEMBL3351939, “Diterpenoids with Immunosuppressive Activities from Cinnamomum cassia” (J Nat Prod, 2014)
The source made the active and inactive calls. The rule behind the calls is not given here.

Assays:
T-cell = assay: Immunosuppressive activity in mouse T cells assessed as inhibition of ConA-induced cell proliferation at 0.05 to 0.8 mM; type: functional, cell-based
In short: (§1)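 Murine splenocytes with ConA-induced T-cell proliferation; the read-out is percent inhibition of proliferation. Cyclosporine A serves as the reference. Results are given as mean ± SD, n = 3.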

[1] = Immunosuppressive activity in mouse T cells assessed as inhibition of ConA-induced cell proliferation at 50 uM; type: functional; in short: as §1
[2] = Toxicity against mouse lymphocytes assessed as cell viability at 50 uM; type: cell-based, Lymphocyte; details: read-out: Activity
B = assay: Immunosuppressive activity in mouse B cells assessed as inhibition of LPS-induced cell proliferation at 0.05 to 0.8 mM; type: functional, cell-based
In short: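 Murine splenocytes with LPS-induced B-cell proliferation; the read-out is percent inhibition of proliferation.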

[3] = Immunosuppressive activity in mouse T cells assessed as inhibition of ConA-induced cell proliferation at 100 uM; type: functional; in short: as §1

| Structure (SMILES) | inhibition (T-cell) | inhibition at 50 µM [1] [%] | viability at 50 µM [2] [%] | inhibition (B) | inhibition at 100 µM [3] [%] |
| --- | --- | --- | --- | --- | --- |
| CC1=C([C@H](C)CO)C[C@@]2(O)[C@@]3(C)CC(=O)O[C@@H]4[C@@H](C)CC[C@@]3(O)[C@@]4(O)[C@@]12O | Dose-dependent effect | 58.8 | 97.8 | Dose-dependent effect | – |
| CC1=C([C@H](C)CO)C[C@@]2(O)[C@@]3(C)CC(=O)O[C@H]([C@]4(O)[C@H](C)CC[C@@]43O)[C@@]12O | Dose-dependent effect | 86.1 | 105 | Dose-dependent effect | 94.5 |
| CC1=C(C(C)C)C[C@@]2(O)[C@@]3(CO[C@@H]4O[C@H](CO)[C@@H](O)[C@H](O)[C@H]4O)CC(=O)O[C@H]([C@]4(O)[C@H](C)CC[C@@]43O)[C@@]12O | inactive | – | – | inactive | – |
| C/C=C/C[C@@H](C)[C@@H](O)[C@H]1C(=O)N[C@@H](CC)C(=O)N(C)CC(=O)N(C)[C@@H](CC(C)C)C(=O)N[C@@H](C(C)C)C(=O)N(C)[C@@H](CC(C)C)C(=O)N[C@@H](C)C(=O)N[C@H](C)C(=O)N(C)[C@@H](CC(C)C)C(=O)N(C)[C@@H](CC(C)C)C(=O)N(C)[C@@H](C(C)C)C(=O)N1C [CYCLOSPORINE] | – | – | – | – | 101 |
